Activity calls are given as the source filed them.
What was measured:
Rattus norvegicus [1] = assay: Inhibition of sucrose intake in Zucker fa/fa rat at 10 mg/kg, po after 4 hrs; format: functional; settings: for inhibition in vivo at 10 mg/kg: Rattus norvegicus, Zucker, po, 4 h
Outline: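 Female Zucker fa/fa rats (10-12 weeks, 300-350 g) trained six consecutive days on 5% sucrose with food and water withdrawn; day 7 randomized (n=6), dosed orally 10 mg/kg in 0.5% carboxymethylcellulose (2 mL/kg), exposed to sucrose 1 h later for 4 h. Consumption measured; % inhibition vs vehicle control; one-way ANOVA with Dunnett's test.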

Cannabinoid receptor 1 = Cannabinoid receptor 1 (Homo sapiens, UniProt P21554); assay: biochemical; format: cell-based, HEK293
Cannabinoid receptor 1, sequence (P21554 whole entry): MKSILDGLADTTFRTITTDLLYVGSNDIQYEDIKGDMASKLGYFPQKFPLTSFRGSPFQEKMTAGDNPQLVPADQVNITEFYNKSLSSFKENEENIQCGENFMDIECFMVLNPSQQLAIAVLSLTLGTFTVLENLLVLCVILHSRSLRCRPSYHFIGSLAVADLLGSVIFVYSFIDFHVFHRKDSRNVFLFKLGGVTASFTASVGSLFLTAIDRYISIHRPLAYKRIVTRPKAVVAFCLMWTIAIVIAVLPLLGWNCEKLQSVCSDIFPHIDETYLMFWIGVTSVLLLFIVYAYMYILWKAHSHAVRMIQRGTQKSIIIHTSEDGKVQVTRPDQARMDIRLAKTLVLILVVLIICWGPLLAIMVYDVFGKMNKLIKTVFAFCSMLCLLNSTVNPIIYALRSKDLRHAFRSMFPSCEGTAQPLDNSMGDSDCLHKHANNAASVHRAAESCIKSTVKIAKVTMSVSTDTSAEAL

Cannabinoid receptor 2 = Cannabinoid receptor 2 (Homo sapiens, UniProt P34972); assay: Displacement of [3H]WIN-552122 from human recombinant CB2 receptor expressed in CHOK1 cells; format: cell-based, CHO-K1
Cannabinoid receptor 2, sequence (P34972 whole entry): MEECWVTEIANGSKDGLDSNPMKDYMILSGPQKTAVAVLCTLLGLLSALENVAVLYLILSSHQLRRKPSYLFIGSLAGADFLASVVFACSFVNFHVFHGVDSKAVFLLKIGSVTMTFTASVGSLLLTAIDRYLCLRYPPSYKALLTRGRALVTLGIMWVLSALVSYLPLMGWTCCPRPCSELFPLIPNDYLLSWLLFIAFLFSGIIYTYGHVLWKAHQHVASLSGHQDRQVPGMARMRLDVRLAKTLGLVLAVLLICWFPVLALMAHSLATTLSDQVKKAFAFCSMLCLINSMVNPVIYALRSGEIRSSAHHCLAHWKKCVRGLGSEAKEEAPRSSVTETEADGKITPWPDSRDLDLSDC

Rattus norvegicus [2] = assay: Inhibition of body weight gain in Zucker fa/fa rat at 10 mg/kg, po; format: functional, organism-based; design: dose 10 mg/kg
Outline: (§1)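 Individually housed female obese Zucker fa/fa rats, groups of six, dosed orally daily 1 h before dark phase for 60 days; body weight recorded daily. Day 61 morning retro-orbital blood drawn and serum triglyceride measured by colorimetric kit. One-way ANOVA with Dunnett's test versus control.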

Rattus norvegicus [3] = assay: Reduction in serum triglyceride level in Zucker fa/fa rat at 10 mg/kg, po after 60 days; format: functional, organism-based; design: dose 10 mg/kg; outline: as §1
[4] = Tmax in fasted Zucker fa/fa rat at 30 mg/kg, po; format: ADME, organism-based; design: dose 30 mg/kg, route oral; settings: in vivo
Outline: (§2)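 Overnight-fasted female obese Zucker fa/fa rats (n=6), single 30 mg/kg oral dose as suspension in 0.5% carboxymethylcellulose sodium in water. Retro-orbital serial bleeds at 10, 20, 40 min and 1, 2, 4, 6, 8, 24, 48 h; plasma extracted liquid-liquid and quantified by LC-MS against spiked-matrix calibration with internal standard. Noncompartmental parameters computed.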

[5] = Cmax in fasted Zucker fa/fa rat at 30 mg/kg, po; format: ADME, organism-based; design: dose 30 mg/kg, route oral; settings: in vivo; outline: as §2
[6] = Half life in fasted Zucker fa/fa rat at 30 mg/kg, po; format: ADME, organism-based; design: dose 30 mg/kg, route oral; settings: in vivo; outline: as §2
[7] = AUC (0 to infinity) in fasted Zucker fa/fa rat at 30 mg/kg, po; format: ADME, organism-based; design: time infinity, dose 30 mg/kg, route oral; settings: plasma; outline: as §2
[8] = Drug concentration in fasted Zucker fa/fa rat brain at 30 mg/kg, po after 3 hrs; format: ADME, organism-based; design: dose 30 mg/kg, route oral; settings: read-out: Drug uptake
Outline: (§3)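 Female obese Zucker fa/fa rats (n=6), fasted, single oral 30 mg/kg in 0.5% carboxymethylcellulose; blood, brain and white adipose tissue taken at 3 h. Tissues saline-washed and homogenized in Tris buffer pH 7.4; plasma and homogenates liquid-liquid extracted and assayed by LC-MS (cyano column, ammonium acetate/TFA–acetonitrile 30:70). Values mean ± SEM.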

[9] = Drug concentration in fasted Zucker fa/fa rat white adipose tissue at 30 mg/kg, po after 3 hrs; format: ADME, organism-based; design: dose 30 mg/kg, route oral; settings: read-out: Drug uptake; outline: as §3
[10] = Drug concentration in fasted Zucker fa/fa rat plasma at 30 mg/kg, po after 3 hrs; format: ADME, organism-based; design: dose 30 mg/kg, route oral; outline: as §3
Mus musculus [11] = assay: Effect on locomotor activity in Swiss albino mouse tetrad model assessed as number of squares crossed in 5 mins at 1 mg/kg po after 35 mins in presence of 1 mg/kg cannabinoid agonist WIN-55212-2 relative to control; format: functional
Outline: (§4)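 Female Swiss albino mice (10-12 weeks, 25-30 g), n=6, dosed orally in 0.5% carboxymethylcellulose (10 mL/kg); 1 h later WIN-55212-2 1 mg/kg iv in 0.01% Tween 80/5% DMSO saline. From 30 min on: rectal temperature before and after treatment; hot plate 55 °C, %MPE, 30 s cutoff; ring-test immobility over 5 min; open-field squares crossed in 5 min at 35 min. Compared with WIN-treated controls.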

Mus musculus [12] = assay: Effect on locomotor activity in Swiss albino mouse tetrad model assessed as number of squares crossed in 5 mins at 3 mg/kg po after 35 mins in presence of 1 mg/kg cannabinoid agonist WIN-55212-2 relative to control; format: functional; outline: as §4
Mus musculus [13] = assay: Effect on locomotor activity in Swiss albino mouse tetrad model assessed as number of squares crossed in 5 mins at 10 mg/kg po after 35 mins in presence of 1 mg/kg cannabinoid agonist WIN-55212-2 relative to control; format: functional; outline: as §4
Mus musculus [14] = assay: Effect on locomotor activity in Swiss albino mouse tetrad model assessed as number of squares crossed in 5 mins at 30 mg/kg po after 35 mins in presence of 1 mg/kg cannabinoid agonist WIN-55212-2 relative to control; format: functional; outline: as §4
Mus musculus [15] = assay: Effect on catalepsy in Swiss albino mouse tetrad model assessed as immobility for 5 mins at 30 mg/kg po after 30 mins by ring test in presence of 1 mg/kg cannabinoid agonist WIN-55212-2 relative to control; format: functional; outline: as §4
Mus musculus [16] = assay: Analgesic activity in Swiss albino mouse tetrad model at 1 mg/kg po by hot plate test in presence of 1 mg/kg cannabinoid agonist WIN-55212-2 relative to control; format: functional; outline: as §4
Mus musculus [17] = assay: Effect on change in body temperature in Swiss albino mouse tetrad model at 1 mg/kg po in presence of 1 mg/kg cannabinoid agonist WIN-55212-2 relative to control; format: functional; outline: as §4
Mus musculus [18] = assay: Effect on change in body temperature in Swiss albino mouse tetrad model at 3 mg/kg po in presence of 1 mg/kg cannabinoid agonist WIN-55212-2 relative to control; format: functional; outline: as §4
Mus musculus [19] = assay: Effect on change in body temperature in Swiss albino mouse tetrad model at 10 mg/kg po in presence of 1 mg/kg cannabinoid agonist WIN-55212-2 relative to control; format: functional; outline: as §4
Mus musculus [20] = assay: Effect on change in body temperature in Swiss albino mouse tetrad model at 30 mg/kg po in presence of 1 mg/kg cannabinoid agonist WIN-55212-2 relative to control; format: functional; outline: as §4
Mus musculus [21] = assay: Effect on catalepsy in Swiss albino mouse tetrad model assessed as immobility for 5 mins at 1 mg/kg po after 30 mins by ring test in presence of 1 mg/kg cannabinoid agonist WIN-55212-2 relative to control; format: functional; outline: as §4
Mus musculus [22] = assay: Effect on catalepsy in Swiss albino mouse tetrad model assessed as immobility for 5 mins at 3 mg/kg po after 30 mins by ring test in presence of 1 mg/kg cannabinoid agonist WIN-55212-2 relative to control; format: functional; outline: as §4
Mus musculus [23] = assay: Effect on catalepsy in Swiss albino mouse tetrad model assessed as immobility for 5 mins at 10 mg/kg po after 30 mins by ring test in presence of 1 mg/kg cannabinoid agonist WIN-55212-2 relative to control; format: functional; outline: as §4
Mus musculus [24] = assay: Analgesic activity in Swiss albino mouse tetrad model at 3 mg/kg po by hot plate test in presence of 1 mg/kg cannabinoid agonist WIN-55212-2 relative to control; format: functional; outline: as §4
Mus musculus [25] = assay: Analgesic activity in Swiss albino mouse tetrad model at 10 mg/kg po by hot plate test in presence of 1 mg/kg cannabinoid agonist WIN-55212-2 relative to control; format: functional; outline: as §4
Mus musculus [26] = assay: Analgesic activity in Swiss albino mouse tetrad model at 30 mg/kg po by hot plate test in presence of 1 mg/kg cannabinoid agonist WIN-55212-2 relative to control; format: functional; outline: as §4

## O=C(NN1CCOCC1)C1=NN(c2ccc(Cl)cc2Cl)C(c2ccc(Cl)cc2)C1 (configuration not stated)
Rattus norvegicus [1]
  Inhibition: 34.2%

## O=C(NN1CCOCC1)C1=NN(c2ccc(Cl)cc2)C(c2ccc(Cl)cc2)C1 (configuration not stated)
Rattus norvegicus [1]
  inhibition in vivo at 10 mg/kg: 8.1%

## O=C(NN1CCOCC1)C1=NN(c2ccc(Cl)cc2)C(c2ccccc2)C1 (configuration not stated)
Rattus norvegicus [1]
  inhibition in vivo at 10 mg/kg: 5.6%

## CCCCCc1ccc(C2CC(C(=O)NN3CCOCC3)=NN2c2ccc(Cl)cc2Cl)cc1 (configuration not stated)
Rattus norvegicus [1]
  inhibition in vivo at 10 mg/kg: 13.1%

## COc1ccc(C2CC(C(=O)NN3CCOCC3)=NN2c2ccc(Cl)cc2Cl)cc1 (configuration not stated)
Rattus norvegicus [1]
  inhibition in vivo at 10 mg/kg: 9.4%

## O=C(NN1CCOCC1)C1=NN(c2ccc(Cl)cc2Cl)C(c2cccnc2)C1 (configuration not stated)
Rattus norvegicus [1]
  inhibition in vivo at 10 mg/kg: 4%

## CS(=O)(=O)O.O=C(NN1CCOCC1)C1=NN(c2ccc(Cl)cc2Cl)C(c2ccc(Cl)cc2)C1 (configuration not stated)
Rattus norvegicus [1]
  Inhibition: 19.2%

## Cl.O=C(NN1CCOCC1)C1=NN(c2ccc(Cl)cc2Cl)C(c2ccc(Cl)cc2)C1 (racemic; form 1)
Rattus norvegicus [1]; 10 mg/kg
  Inhibition: 34.5%

## O=C(NN1CCOCC1)C1=NN(c2ccc(Cl)cc2Cl)C(c2ccc(Cl)cc2)C1.O=S(=O)(O)O (racemic; form 2)
Rattus norvegicus [1]; 10 mg/kg
  Inhibition: 36.4%
Cannabinoid receptor 1
  Ki: 334 nM
Cannabinoid receptor 2
  Ki: 21.7 µM

## O=C(NN1CCOCC1)C1=NN(c2ccc(Cl)cc2Cl)C(c2ccc(Cl)cc2)C1 (racemic; form 2)
Rattus norvegicus [2]
  Activity: Active
Rattus norvegicus [3]
  Activity: Active

## Cl.O=C(NN1CCOCC1)C1=NN(c2ccc(Cl)cc2Cl)C(c2ccc(Cl)cc2)C1 (single isomer, unassigned; 27)
Rattus norvegicus [1]; 10 mg/kg
  Inhibition: 30.1%

## O=C(NN1CCOCC1)C1=NN(c2ccc(Cl)cc2Cl)C(c2ccc(Cl)cc2)C1.O=S(=O)(O)O (single isomer, unassigned; 28)
Rattus norvegicus [1]; 10 mg/kg
  Inhibition: 15.4%
Cannabinoid receptor 1
  Ki: 475 nM
Cannabinoid receptor 2
  Ki: 26.4 µM

## O=C(NN1CCOCC1)C1=NN(c2ccc(Cl)cc2Cl)C(c2ccc(Cl)cc2)C1.O=S(=O)(O)O (single isomer, unassigned; 30)
Rattus norvegicus [1]; 10 mg/kg
  Inhibition: 58.6%
[4]
  Tmax: 3.7 h
[5]
  Cmax: 510 ng/mL
[6]
  half-life: 1060 min
[7]
  AUC(0-inf): 10000 ng·h/mL
[8]
  concentration at 3 h: 4860 ng/g
[9]
  concentration at 3 h: 6310 ng/g
[10]
  concentration at 3 h: 1400 ng/mL
Cannabinoid receptor 1
  Ki: 150 nM
Cannabinoid receptor 2
  Ki: 24.5 µM
Mus musculus [11]
  Activity: 0.4
Mus musculus [12]
  Activity: 3
Mus musculus [13]
  Activity: 13.25
Mus musculus [14]
  Activity: 25
Mus musculus [15]
  Activity: 18.23%
Mus musculus [16]
  MPE: 24%
Mus musculus [17]
  Activity: -4.24 °C
Mus musculus [18]
  Activity: -2.1 °C
Mus musculus [19]
  Activity: -0.15 °C
Mus musculus [20]
  Activity: 0.15 °C
Mus musculus [21]
  Activity: 85.2%
Mus musculus [22]
  Activity: 33.75%
Mus musculus [23]
  Activity: 14.2%
Mus musculus [24]
  MPE: 12%
Mus musculus [25]
  MPE: -0.15%
Mus musculus [26]
  MPE: 11.5%

## O=C(NN1CCOCC1)C1=NN(c2ccc(Cl)cc2Cl)C(c2ccc(Cl)cc2)C1 (single isomer, unassigned; 30)
Rattus norvegicus [2]
  Activity: Active
Rattus norvegicus [3]
  Activity: Active

## O=C(NN1CCOCC1)C1=NN(c2ccc(Cl)cc2Cl)C(c2ccc(Cl)cc2)C1.O=S(=O)(O)c1ccccc1 (single isomer, unassigned; 33)
Rattus norvegicus [1]
  Inhibition: 17.1%

## Cl.O=C(NN1CCOCC1)C1=NN(c2ccc(Cl)cc2Cl)C(c2ccc(Cl)cc2)C1 (stereo in doubt; 29)
Rattus norvegicus [1]; 10 mg/kg
  Inhibition: 42.2%

## Cc1c(C(=O)NN2CCCCC2)nn(-c2ccc(Cl)cc2Cl)c1-c1ccc(Cl)cc1 [RIMONABANT]
Rattus norvegicus [1]
  inhibition in vivo at 10 mg/kg: 36.7%
Rattus norvegicus [2]
  Activity: Active
Rattus norvegicus [3]
  Activity: Active
[4]
  Tmax: 2.6 h
[5]
  Cmax: 1920 ng/mL
[6]
  half-life: 1590 min
[7]
  AUC(0-inf): 41200 ng·h/mL
[8]
  concentration at 3 h: 450 ng/g
[9]
  concentration at 3 h: 4250 ng/g
[10]
  concentration at 3 h: 400 ng/mL

— ChEMBL document CHEMBL1138302, “Diaryl dihydropyrazole-3-carboxamides with significant in vivo antiobesity activity related to CB1 receptor antagonism: synthesis, biological evaluation, and molecular modeling in the homology model” (J Med Chem, 2007)
